One experiment concerns NCI-H1299. Briefly: Antiproliferative activity against human H1299 cells assessed as inhibition of cell viability at 10 uM after 72 hrs by CCK-8 assay relative to control. In kind it is functional. Conditions: NCI-H1299, 72 h. The essentials:
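Single-concentration viability screen using CCK-8. Cells were seeded at 3000/well and treated for 72 h. A450 read after 1-4 h with reagent. Percent inhibition calculated against untreated control and blank wells as (Ac−As)/(Ac−Ab)×100%.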

Experiment [1] deals with Mitogen-activated protein kinase 1 (Homo sapiens) (UniProt P28482). As to the kind of experiment: Inhibition of recombinant full-length human MAPK1 at 1 uM using MBP as substrate measured after 40 mins in presence of [gamma33P]ATP by scintillation counting method relative to control.
Mitogen-activated protein kinase 1 (Homo sapiens), sequence (P28482 whole entry): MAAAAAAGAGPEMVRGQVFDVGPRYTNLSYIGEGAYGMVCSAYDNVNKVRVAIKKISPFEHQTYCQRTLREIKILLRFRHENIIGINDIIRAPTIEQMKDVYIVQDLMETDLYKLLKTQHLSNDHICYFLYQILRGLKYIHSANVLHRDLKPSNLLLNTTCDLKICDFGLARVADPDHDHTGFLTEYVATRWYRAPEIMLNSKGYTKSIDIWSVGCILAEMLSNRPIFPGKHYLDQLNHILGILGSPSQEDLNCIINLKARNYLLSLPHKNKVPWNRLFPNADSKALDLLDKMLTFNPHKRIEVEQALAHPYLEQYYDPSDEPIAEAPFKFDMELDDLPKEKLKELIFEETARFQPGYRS
Experiment [2] concerns the target Serine/threonine-protein kinase mTOR (Homo sapiens) (UniProt P42345). Briefly: Inhibition of recombinant full-length human mTOR at 1 uM after 40 mins in presence of [gamma33P]ATP by scintillation counting method relative to control.
Experiment [3] deals with Tyrosine-protein kinase HCK (Homo sapiens) (UniProt P08631). Briefly: Inhibition of recombinant human HCK (230 to 497 residues) at 1 uM using Cdc2 peptide as substrate measured after 40 mins in presence of [gamma33P]ATP by scintillation counting method relative to control.
Tyrosine-protein kinase HCK (Homo sapiens), sequence (P08631 2-526 limits assumed): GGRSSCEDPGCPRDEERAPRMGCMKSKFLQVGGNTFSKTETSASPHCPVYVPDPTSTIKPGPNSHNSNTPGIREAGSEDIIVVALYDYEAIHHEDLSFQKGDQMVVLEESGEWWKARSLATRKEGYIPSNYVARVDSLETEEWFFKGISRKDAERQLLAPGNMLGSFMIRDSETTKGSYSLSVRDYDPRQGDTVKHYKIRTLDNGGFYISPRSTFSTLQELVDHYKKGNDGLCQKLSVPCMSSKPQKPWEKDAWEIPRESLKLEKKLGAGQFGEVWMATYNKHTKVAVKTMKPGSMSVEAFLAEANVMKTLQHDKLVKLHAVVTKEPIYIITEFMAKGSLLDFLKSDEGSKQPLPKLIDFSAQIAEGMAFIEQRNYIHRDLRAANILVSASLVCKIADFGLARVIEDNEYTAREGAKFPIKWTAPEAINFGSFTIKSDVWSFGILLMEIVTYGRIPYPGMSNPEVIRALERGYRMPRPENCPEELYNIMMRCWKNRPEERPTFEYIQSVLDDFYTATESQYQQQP
The target of experiment [4] is Transcription initiation factor TFIID subunit 1-like (Homo sapiens) (UniProt Q8IZX4). Briefly: Inhibition of recombinant human TAF1L (1428 to end residues) at 1 uM using RRRFRPASPLRGPPK as substrate after 120 mins in presence of [gamma33P]ATP by scintillation counting analysis relative to control.
Experiment [5] relates to Phosphorylase b kinase gamma catalytic chain, liver/testis isoform (Homo sapiens), P15735 [F290L]. As to the kind of experiment: Inhibition of recombinant human PhKG2 F290L mutant (1 to 301 residues) at 1 uM using KKLNRTLSFAEPG as substrate measured after 40 mins in presence of [gamma33P]ATP by scintillation counting method relative to control.
Phosphorylase b kinase gamma catalytic chain, liver/testis isoform (Homo sapiens), P15735 [F290L], sequence (P15735 whole entry F290L, the tested form may be a part, canonical isoform): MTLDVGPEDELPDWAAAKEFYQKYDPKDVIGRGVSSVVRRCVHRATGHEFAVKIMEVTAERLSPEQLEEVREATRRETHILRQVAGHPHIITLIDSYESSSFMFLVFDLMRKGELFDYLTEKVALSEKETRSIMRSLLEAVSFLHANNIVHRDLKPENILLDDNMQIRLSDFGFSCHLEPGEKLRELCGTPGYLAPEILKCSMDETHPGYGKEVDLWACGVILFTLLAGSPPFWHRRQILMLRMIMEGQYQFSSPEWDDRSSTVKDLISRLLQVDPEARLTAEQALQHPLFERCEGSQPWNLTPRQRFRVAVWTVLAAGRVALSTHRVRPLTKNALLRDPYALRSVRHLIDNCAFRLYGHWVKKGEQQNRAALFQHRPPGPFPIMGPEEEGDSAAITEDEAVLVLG
For experiment [6], the system named is Homeodomain-interacting protein kinase 2 (Homo sapiens), Q9H2X6 [UNDEFINED MUTATION]. As to the kind of experiment: Inhibition of recombinant human HIPK2 I471N mutant (165 to 564 residues) at 1 uM using myelin basic protein as substrate measured after 40 mins in presence of [gamma33P]ATP by scintillation counting method relative to control.
The target of experiment [7] is Insulin-like growth factor 1 receptor (Homo sapiens) (UniProt P08069). Briefly: Inhibition of recombinant human IGF1R (959 to end residues) at 1 uM using KKKSPGEYVNIEFG as substrate measured after 40 mins in presence of [gamma33P]ATP by scintillation counting method relative to control.
Experiment [8] has as its system Hepatocyte growth factor receptor (Homo sapiens), P08581 [D1228N]. Briefly: Inhibition of recombinant human MET A1209G/V1290L/D1246N mutant (974 to end residues) at 1 uM using KKKGQEEEYVFIE as substrate measured after 40 mins in presence of [gamma33P]ATP by scintillation counting method relative to control.
In experiment [9] the target is Serine/threonine-protein kinase Nek1 (Homo sapiens) (UniProt Q96PY6). Briefly: Inhibition of recombinant human NEK1 (1 to 505 residues) at 1 uM using RLGRDKYKTLRQIRQ as substrate measured after 40 mins in presence of [gamma33P]ATP by scintillation counting method relative to control.
The target in experiment [10] is Fibroblast growth factor receptor 1 (Homo sapiens) (UniProt P11362). Briefly: Inhibition of recombinant human FGFR1 (456 to 765 residues) at 1 uM using KKKSPGEYVNIEFG as substrate measured after 40 mins in presence of [gamma33P]ATP by scintillation counting method relative to control.
Experiment [11] concerns Receptor tyrosine-protein kinase erbB-2 (Homo sapiens), P04626 [G778D]. As to the kind of experiment: Inhibition of recombinant human ErbB2 (676 to end residues) G778D mutant at 1 uM using poly(Glu, Tyr) 4:1 as substrate measured after 40 mins in presence of [gamma33P]ATP by scintillation counting method relative to control.
Experiment [12] deals with A549. Briefly: Induction of cell cycle arrest in human A549 cells assessed as increase in accumulation of cells at G2/M phase at 1 uM after 24 hrs by propidium iodide/RNase staining based flow cytometric analysis. It is filed as functional. The essentials:
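A549 and H1299 plated at 5×10^5 cells/mL in 6-well plates, treated after adherence for 24 h. Washed with PBS, fixed overnight in ice-cold 75% ethanol, stained with propidium iodide plus RNase A for 30 min at 37 °C, analysed by flow cytometry for phase distribution. Means ± SD, three independent experiments.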

The target in experiment [13] is Ephrin type-A receptor 8 (Homo sapiens) (UniProt P29322). As to the kind of experiment: Inhibition of recombinant human EphA8 (615 to 911 residues) at 1 uM using KTFCGTPEYLAPEVRREPRILSEEEQEMFRDFDYIADWC as substrate measured after 40 mins in presence of [gamma33P]ATP by scintillation counting method relative to control.
Ephrin type-A receptor 8 (Homo sapiens), sequence (P29322 whole entry, the tested form may be a part): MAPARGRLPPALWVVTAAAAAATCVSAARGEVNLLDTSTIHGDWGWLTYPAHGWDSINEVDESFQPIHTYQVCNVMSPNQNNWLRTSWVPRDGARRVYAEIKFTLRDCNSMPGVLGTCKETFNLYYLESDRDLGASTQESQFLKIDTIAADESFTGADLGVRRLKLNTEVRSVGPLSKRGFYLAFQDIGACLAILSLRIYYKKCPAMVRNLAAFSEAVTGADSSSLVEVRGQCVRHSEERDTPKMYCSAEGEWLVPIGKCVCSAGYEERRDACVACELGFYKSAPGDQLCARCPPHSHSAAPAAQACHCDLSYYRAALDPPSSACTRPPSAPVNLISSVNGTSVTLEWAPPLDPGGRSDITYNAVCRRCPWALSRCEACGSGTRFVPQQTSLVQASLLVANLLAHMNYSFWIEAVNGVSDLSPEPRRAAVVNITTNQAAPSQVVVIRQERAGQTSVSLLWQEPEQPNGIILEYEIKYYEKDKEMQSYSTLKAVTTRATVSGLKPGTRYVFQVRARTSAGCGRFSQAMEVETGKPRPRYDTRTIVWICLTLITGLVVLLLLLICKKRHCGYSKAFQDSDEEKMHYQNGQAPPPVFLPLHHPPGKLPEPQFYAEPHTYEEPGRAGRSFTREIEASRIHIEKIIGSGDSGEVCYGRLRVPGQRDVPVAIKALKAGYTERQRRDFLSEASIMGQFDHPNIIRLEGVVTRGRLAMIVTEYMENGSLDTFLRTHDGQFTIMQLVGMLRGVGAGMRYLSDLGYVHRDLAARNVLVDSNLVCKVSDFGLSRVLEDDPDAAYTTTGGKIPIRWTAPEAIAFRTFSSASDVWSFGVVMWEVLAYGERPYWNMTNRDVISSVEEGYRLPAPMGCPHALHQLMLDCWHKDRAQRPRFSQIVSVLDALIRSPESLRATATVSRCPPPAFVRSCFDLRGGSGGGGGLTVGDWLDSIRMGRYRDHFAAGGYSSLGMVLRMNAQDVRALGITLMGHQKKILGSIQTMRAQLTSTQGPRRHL
The target of experiment [14] is Serine/threonine-protein kinase 33 (Homo sapiens) (UniProt Q9BYT3). As to the kind of experiment: Inhibition of recombinant full-length human STK33 at 1 uM using myelin basic protein as substrate measured after 40 mins in presence of [gamma33P]ATP by scintillation counting method relative to control.
Serine/threonine-protein kinase 33 (Homo sapiens), sequence (Q9BYT3 whole entry, looked up): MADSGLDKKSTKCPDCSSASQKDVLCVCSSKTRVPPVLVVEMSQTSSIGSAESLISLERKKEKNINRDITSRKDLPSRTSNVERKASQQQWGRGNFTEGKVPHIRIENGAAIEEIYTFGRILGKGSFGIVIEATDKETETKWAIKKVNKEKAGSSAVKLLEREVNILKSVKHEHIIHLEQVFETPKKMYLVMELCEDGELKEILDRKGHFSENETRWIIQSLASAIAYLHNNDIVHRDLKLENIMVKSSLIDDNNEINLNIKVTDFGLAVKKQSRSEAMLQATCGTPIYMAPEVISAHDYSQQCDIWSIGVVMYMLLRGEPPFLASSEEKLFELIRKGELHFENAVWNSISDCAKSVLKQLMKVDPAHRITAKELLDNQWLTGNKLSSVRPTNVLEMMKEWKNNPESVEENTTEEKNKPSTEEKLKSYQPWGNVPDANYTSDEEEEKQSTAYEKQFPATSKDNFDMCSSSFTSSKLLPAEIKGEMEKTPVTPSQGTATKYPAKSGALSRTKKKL
Experiment [15] addresses Serine/threonine-protein kinase BRSK1 (Homo sapiens) (UniProt Q8TDC3). As to the kind of experiment: Inhibition of recombinant human BrSK1 (2 to end residues) at 1 uM using KKKVSRSGLYRSPSMPENLNRPR as substrate measured after 40 mins in presence of [gamma33P]ATP by scintillation counting method relative to control.
The target of experiment [16] is Receptor-type tyrosine-protein kinase FLT3 (Homo sapiens) (UniProt P36888). Briefly: Inhibition of recombinant human Flt3 (564 to end residues) at 1 uM using EAIYAAPFAKKK as substrate measured after 40 mins in presence of [gamma33P]ATP by scintillation counting method relative to control.
In experiment [17] the target is PI3K p110 beta/p85 alpha (Homo sapiens) (UniProt P27986+P42338). As to the kind of experiment: Inhibition of recombinant full-length human PI3K p110beta/p85alpha at 1 uM using phosphatidylinositol-4, 5-bisphosphate as substrate measured after 40 mins by fluorescence assay relative to control. In kind it is protein-complex assay.
Experiment [18] has as its system A549. As to the kind of experiment: Induction of apoptosis in human A549 cells assessed as necrotic cells at 0.25 uM after 48 hrs by AnnexinV-FITC/PI staining-based flow cytometric analysis (reference value: 0.664%). It is filed as functional.
In experiment [19] the target is [Pyruvate dehydrogenase (acetyl-transferring)] kinase isozyme 2, mitochondrial (Homo sapiens) (UniProt Q15119). As to the kind of experiment: Inhibition of human PDHK2 at 1 uM by radiometric method relative to control. The essentials: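 Percent inhibition of kinase activity at a single compound concentration, measured by the outsourced Eurofins KinaseProfiler panel. Values are the mean of two independent experiments.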

For experiment [20], the target named is Ribosomal protein S6 kinase alpha-1 (Homo sapiens) (UniProt Q15418). As to the kind of experiment: Inhibition of recombinant full-length human Rsk1 at 1 uM using KKKNRTLSVA as substrate measured after 40 mins in presence of [gamma33P]ATP by scintillation counting method relative to control.

The source made the active and inactive calls. The rule behind the calls is not given here.

Serine/threonine-protein kinase BRSK1 (Homo sapiens), sequence (Q8TDC3 whole entry): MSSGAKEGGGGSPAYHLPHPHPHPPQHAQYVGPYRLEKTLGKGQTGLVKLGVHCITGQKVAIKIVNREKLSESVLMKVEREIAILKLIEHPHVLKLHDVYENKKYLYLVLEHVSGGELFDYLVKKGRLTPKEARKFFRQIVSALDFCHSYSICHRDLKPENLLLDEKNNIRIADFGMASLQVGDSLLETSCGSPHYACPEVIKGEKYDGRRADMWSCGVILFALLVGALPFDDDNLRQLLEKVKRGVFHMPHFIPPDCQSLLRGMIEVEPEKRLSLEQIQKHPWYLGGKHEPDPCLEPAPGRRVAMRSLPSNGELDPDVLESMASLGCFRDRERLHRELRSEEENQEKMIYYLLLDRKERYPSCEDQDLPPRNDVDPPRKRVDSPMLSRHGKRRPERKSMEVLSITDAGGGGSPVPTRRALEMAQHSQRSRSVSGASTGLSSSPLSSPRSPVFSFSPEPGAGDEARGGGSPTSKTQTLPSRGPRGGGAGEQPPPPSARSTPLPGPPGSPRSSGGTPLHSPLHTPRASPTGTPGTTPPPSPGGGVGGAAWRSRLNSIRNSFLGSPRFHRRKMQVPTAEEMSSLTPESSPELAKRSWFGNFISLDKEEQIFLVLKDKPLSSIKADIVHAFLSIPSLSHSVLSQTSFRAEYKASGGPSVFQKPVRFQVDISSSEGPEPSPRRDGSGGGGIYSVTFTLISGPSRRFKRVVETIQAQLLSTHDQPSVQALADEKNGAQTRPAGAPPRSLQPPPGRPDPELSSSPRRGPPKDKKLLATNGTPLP
Hepatocyte growth factor receptor (Homo sapiens), P08581 [D1228N], sequence (P08581 whole entry D1228N, the tested form may be a part): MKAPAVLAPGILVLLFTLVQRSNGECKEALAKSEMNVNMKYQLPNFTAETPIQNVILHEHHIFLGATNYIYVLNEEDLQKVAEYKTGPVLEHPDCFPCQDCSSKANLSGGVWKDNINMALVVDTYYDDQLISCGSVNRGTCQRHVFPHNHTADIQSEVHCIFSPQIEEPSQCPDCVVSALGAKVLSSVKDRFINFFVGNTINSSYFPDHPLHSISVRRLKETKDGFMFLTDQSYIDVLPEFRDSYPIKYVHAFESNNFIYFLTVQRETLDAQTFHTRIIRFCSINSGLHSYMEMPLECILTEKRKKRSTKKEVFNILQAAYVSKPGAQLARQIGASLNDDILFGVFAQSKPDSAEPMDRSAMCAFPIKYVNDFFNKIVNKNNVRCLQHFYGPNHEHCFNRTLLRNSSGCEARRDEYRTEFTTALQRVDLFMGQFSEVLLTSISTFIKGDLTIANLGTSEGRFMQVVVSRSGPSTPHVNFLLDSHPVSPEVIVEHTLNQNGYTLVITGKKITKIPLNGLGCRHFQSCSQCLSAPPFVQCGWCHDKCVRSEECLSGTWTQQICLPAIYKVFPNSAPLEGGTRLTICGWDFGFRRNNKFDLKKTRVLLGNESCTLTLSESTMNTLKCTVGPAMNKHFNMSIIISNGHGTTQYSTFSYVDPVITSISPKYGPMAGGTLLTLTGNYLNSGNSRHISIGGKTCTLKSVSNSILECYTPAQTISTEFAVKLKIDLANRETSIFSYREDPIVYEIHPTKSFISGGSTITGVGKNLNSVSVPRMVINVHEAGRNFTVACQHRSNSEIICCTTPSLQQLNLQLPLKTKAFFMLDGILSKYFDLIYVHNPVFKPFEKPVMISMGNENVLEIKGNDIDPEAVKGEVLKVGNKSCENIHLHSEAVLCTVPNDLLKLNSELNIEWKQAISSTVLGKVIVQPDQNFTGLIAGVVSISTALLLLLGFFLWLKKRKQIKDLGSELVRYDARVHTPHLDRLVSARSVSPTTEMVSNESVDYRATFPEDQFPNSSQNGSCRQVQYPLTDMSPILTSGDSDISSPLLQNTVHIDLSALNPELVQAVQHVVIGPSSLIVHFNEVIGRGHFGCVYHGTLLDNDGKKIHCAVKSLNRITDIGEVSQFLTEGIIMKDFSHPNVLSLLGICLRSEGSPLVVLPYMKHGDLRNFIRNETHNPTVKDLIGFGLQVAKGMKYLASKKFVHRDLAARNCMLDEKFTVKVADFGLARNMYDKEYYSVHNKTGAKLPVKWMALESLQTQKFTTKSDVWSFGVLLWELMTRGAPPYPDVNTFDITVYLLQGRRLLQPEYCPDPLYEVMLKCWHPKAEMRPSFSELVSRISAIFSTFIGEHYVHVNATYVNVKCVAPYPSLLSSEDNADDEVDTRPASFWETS

As a reminder, the inhibition is the relative decrease from the control value, in per cent. `CN(C)C(=O)c1cc2cnc(Nc3ccc(NC(=O)CCCCCCCN=C=S)cc3)nc2n1C1CCCC1`: the inhibition at 10 µM in the experiment with NCI-H1299 was 98.7%. Besides, the inhibition was 3% in experiment [1]; -1% in experiment [2]; 9% in [3]; 23% in experiment [4]; 28% in [5]; 7% in experiment [6]. The inhibition in experiment [7] was -10%; in [8] it was 65%; in experiment [9], 69%; in [10] it was 72%; in experiment [11], -1%; in [13], 2%. The inhibition was 27% in experiment [14]; 16% in experiment [15]; 66% in experiment [16]; 5% in experiment [17]; -10% in [19]; 21% in experiment [20]. In the experiment on A549 [12], the outcome was Active. In the experiment on A549 [18], the Activity is given as 5.83%.
